In PubChem BioAssay:
Results filed as inconclusive are left out.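 How the source made its calls, unless noted: active means cell viability at or below a set limit in both duplicate runs, the limit being the all-compound median minus 4 SD (cut at about 23% in these data, passing the limit was not always enough); inconclusive means no clear call, values can overlap the other calls; inactive means the rest.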

Assays:
[1] = OD615 S. cerevisiae growth inhibition, permissive medium, pilot counter-assay, permissive growth control for S. cerevisiae lifespan shortening project (AID 705;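 active means growth inhibition above 25% in both replicates, a cutoff set 3 SD above the mean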); settings: OD615, 24 h, at 10 µM, stronger effect = higher value
Procedure, shortened: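 Material: engineered DeaD yeast; Compound: one dose 10 µM, DMSO 0.25% final; Detection: absorbance (optical density) at 615 nm; Buffer or medium: permissive raffinose/galactose medium; Timing: 24 h exposure, 30 °C.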

[2] = Restrictive medium S. cerevisiae growth inhibition, OD615, pilot screen of yeast lifespan reduction project, restrictive growth control (AID 706;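 active means growth inhibition above a set limit, 3 SD over mean compound inhibition, in both replicates, cut at about 43% in these data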;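 further: modified DeaD lifespan yeast strain shifted to restrictive glucose medium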); settings: OD615, 48 h, at 10 µM, stronger effect = higher value
Procedure, shortened: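 Buffer or medium: restrictive glucose medium (CSMM-D); test system: modified S. cerevisiae; doses: single dose of 10 µM compound final, 0.25% DMSO; schedule: 48 h compound exposure at 30 °C; detection: absorbance (optical density) measured at 615 nm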

[3] = viability gain of MRP-1-high H69AR cells under doxorubicin, pilot screen, MRP-1 activator project, CellTiter-Glo, duplicate (AID 807;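 active means viability increase at or above a cutoff of the median across tested compounds plus 3 SD, cut at about 8.5% in these data, passing the limit was not always enough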;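 further: compound pretreatment 18-22 h then 72 h combined with doxorubicin; 0% = doxorubicin alone and 100% = vehicle without doxorubicin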); settings: H69AR viability with doxorubicin, CellTiter-Glo luminescence; at 10 µM; stronger effect = higher value
[4] = growth suppression of beta-catenin knockout HCT116, pilot screen, human colon tumor cells (AID 823); settings: CellTiter-Glo, 60 h, at 10 µM, stronger effect = lower value;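 further: 0% = wells killed by 20 µM Hyamine and 100% = untreated DMSO cell wells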
[5] = growth suppression of PTEN-deleted HCT116, pilot screen, cell-based, HCT116 clonal line, CellTiter-Glo (AID 824;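 active means viability at or below 27.92% in each of two runs, the all-compound median minus 4 SD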;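 further: 0% = 20 µM Hyamine control and 100% = vehicle cell control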); settings: 60 h, at 10 µM, stronger effect = lower value
[6] = inhibitors of the yeast RAM network, pilot screen, dse1pr::URA3 reporter, 5-FOA selection (AID 869;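 active means inhibition over a set limit, the all-compound mean plus 3 SD, in both replicate runs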;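 further: 0% = DMSO wells with no growth and 100% = 10 µM 1-NA-PP1 with full growth; RAM network block rescues cells from 5-FOA so hits raise OD615 growth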); settings: S. cerevisiae dse1pr::URA3 5-FOA growth, OD615, 2 d; at 10 µM; stronger effect = higher value; strain carries analog-sensitive mutant Cbk1 kinase
[7] = RAM signaling pathway blockade in yeast – S. cerevisiae, Pdr1DBD-CYC8 efflux-inhibited sensitized strain, primary screen (AID 1298;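 active means RAM network inhibition above 8.4% in each of two replicates, 3 SD over the compound average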;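 further: 0% = DMSO untreated cells without growth and 100% = 10 µM 1-NA-PP1 full growth; higher means more yeast growth rescued from 5-FOA killing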); settings: S. cerevisiae cbk1-as DSE1-URA3 strain, 5-FOA growth OD615, 2 d; at 50 µM; stronger effect = higher value

O=C(CCCOc1ccccc1)Nc1cccc(C(=O)O)c1
inactive: growth inhibition [1] -0.54% | growth inhibition [2] 3.65% | viability increase [3] 0.34% | viability [4] 96% | viability [5] 98.6% | inhibition [6] 2.61% | RAM network inhibition [7] 2.71%

COc1cccc(C2C(C(=O)OCc3ccccc3)=C(C)Nc3ncnn32)c1OC (configuration not stated)
inactive: growth inhibition [1] -8.96% | growth inhibition [2] 1.86% | viability increase [3] 0.73% | viability [4] 103% | viability [5] 83.5% | inhibition [6] 2.32% | RAM network inhibition [7] 4.9%

c1ccc(CNn2c(N3CCOCC3)nc3ccccc32)cc1
inactive: growth inhibition [1] -14.9% | growth inhibition [2] -10.9% | viability increase [3] -3.02% | viability [4] 93% | viability [5] 93.2% | inhibition [6] 0.5% | RAM network inhibition [7] 4.26%

Cc1ccc(C2/C(=C(/O)c3ccc(Cl)cc3)C(=O)C(=O)N2CC2CCCO2)o1 (configuration not stated)
inactive: growth inhibition [1] -7.4% | growth inhibition [2] 12.5% | viability increase [3] -3.2% | viability [4] 95.1% | viability [5] 96.4% | inhibition [6] 0.77% | RAM network inhibition [7] -0.36%

COCCCNC(=O)c1ccccc1Oc1ccccc1
inactive: growth inhibition [1] -8.28% | growth inhibition [2] -2.05% | viability increase [3] -1.39% | viability [4] 96.3% | viability [5] 97% | inhibition [6] 1.46% | RAM network inhibition [7] 1.58%

CC1CCCN(c2nc3c(c(=O)[nH]c(=O)n3C)n2CCSc2ncccn2)C1 (configuration not stated)
inactive: growth inhibition [1] -2.51% | growth inhibition [2] 2.04% | viability increase [3] -3.17% | viability [4] 97% | viability [5] 96.8% | inhibition [6] 1.14% | RAM network inhibition [7] 2.7%

Cc1c(NC(=O)c2ccc(F)cc2)c(=O)n(-c2ccccc2)n1C
inactive: growth inhibition [1] -15.9% | growth inhibition [2] -7.79% | viability increase [3] -2.08% | viability [4] 106% | viability [5] 96.6% | inhibition [6] 1.34% | RAM network inhibition [7] 1.21%

O=C1C(C=NCc2cccnc2)=C(O)c2ccccc21
inactive: growth inhibition [1] -6.25% | growth inhibition [2] -0.095% | viability increase [3] -2.11% | viability [4] 94.1% | viability [5] 93.4% | inhibition [6] 1.67% | RAM network inhibition [7] 2.36%

O=S(=O)(c1cccc2cccnc12)N1CCN(Cc2ccc3c(c2)OCO3)CC1
inactive: growth inhibition [1] -7.45% | growth inhibition [2] -17.5% | viability increase [3] -0.35% | viability [4] 84.3% | viability [5] 92.2% | inhibition [6] 1.28% | RAM network inhibition [7] 0.52%

CCOc1cc(C(=O)NC(C)COC)cc(OCC)c1OCC (configuration not stated)
inactive: growth inhibition [1] -4.84% | growth inhibition [2] -8.48% | viability increase [3] -2.05% | viability [4] 104% | viability [5] 104% | inhibition [6] 0.785% | RAM network inhibition [7] 0.53%

COCCNC(=O)Cn1cc2c(n1)CCC(C)C2 (configuration not stated)
inactive: growth inhibition [1] -12.9% | growth inhibition [2] -0.165% | viability increase [3] 0.11% | viability [4] 104% | viability [5] 93.9% | inhibition [6] 2.06% | RAM network inhibition [7] 1.1%

Cc1ccc(C2CC(c3ccccc3Cl)n3nc(N)nc3N2)cc1 (configuration not stated)
inactive: growth inhibition [1] 0.815% | growth inhibition [2] 6.86% | viability increase [3] 2.22% | viability [4] 99.7% | viability [5] 92.5% | inhibition [6] 1.88% | RAM network inhibition [7] 1.81%

CCOC(=O)c1c(C)n(C)c2ccc(OCC(O)CN3CCN(C)CC3)cc12 (configuration not stated)
inactive: growth inhibition [1] -9.58% | growth inhibition [2] -16.5% | viability increase [3] -1.87% | viability [4] 96.2% | viability [5] 106% | inhibition [6] 1.1% | RAM network inhibition [7] -0.99%

c1ccc2[nH]c(-c3ccnc4ccccc34)nc2c1
inactive: growth inhibition [1] 0.915% | growth inhibition [2] -4.32% | viability increase [3] -4.45% | viability [4] 102% | viability [5] 95.9% | inhibition [6] 0.605% | RAM network inhibition [7] 2.99%

Cc1cc(C)c2c3c(c(-c4ccccc4)n2n1)c(=O)n(C)c(=O)n3C
inactive: growth inhibition [1] -9.68% | growth inhibition [2] -1.79% | viability increase [3] -1.8% | viability [4] 101% | viability [5] 94% | inhibition [6] 2.26% | RAM network inhibition [7] 5.77%

CCC(=O)Nc1nc2c(OC)ccc(OC)c2s1
inactive: growth inhibition [1] -2.06% | growth inhibition [2] 0.075% | viability increase [3] -2.87% | viability [4] 97.5% | viability [5] 94.5% | inhibition [6] 1.07% | RAM network inhibition [7] 2.34%

CC(C)c1nnc(NC(=O)c2ccc(S(=O)(=O)N3CCOCC3)cc2)s1
inactive: growth inhibition [1] -15% | growth inhibition [2] -24.1% | viability increase [3] -1% | viability [4] 104% | viability [5] 99.3% | inhibition [6] 2.56% | RAM network inhibition [7] 6.74%

Cc1nn(C)cc1CN(C)C(=O)c1sc2cccc(Cl)c2c1Cl
inactive: growth inhibition [1] -4.77% | growth inhibition [2] 5.83% | viability increase [3] 0.61% | viability [4] 84.1% | viability [5] 82.1% | inhibition [6] -0.12% | RAM network inhibition [7] 3.58%

CCC(=O)N1CC2(C)CN(C(=O)CC)CC(C)(C1)C2
inactive: growth inhibition [1] -6.27% | growth inhibition [2] -24.9% | viability increase [3] -0.75% | viability [4] 95.3% | viability [5] 97% | inhibition [6] 1.59% | RAM network inhibition [7] -0.16%

COC(=O)CSc1nc2ccccc2nc1SCC(=O)OC
inactive: growth inhibition [1] -11.7% | growth inhibition [2] -9.89% | viability increase [3] -2% | viability [4] 93.4% | viability [5] 92% | inhibition [6] 2.12% | RAM network inhibition [7] 7.83%

CC1(C)CC(=O)C2=C(C1)Nc1ccccc1NC2c1cccnc1 (configuration not stated)
inactive: growth inhibition [1] 7.14% | growth inhibition [2] 1.02% | viability increase [3] -3.43% | viability [4] 96.1% | viability [5] 93.6% | inhibition [6] -0.195% | RAM network inhibition [7] 0.21%

Cc1ccc(-c2nnc(N3CCCCC3)c3ccccc23)cc1S(=O)(=O)N1CCN(C)CC1
inactive: growth inhibition [1] -1.95% | growth inhibition [2] -1.92% | viability increase [3] -5.28% | viability [4] 48% | viability [5] 60.2% | inhibition [6] 0.285% | RAM network inhibition [7] -2.14%

Cc1ccccc1C(=O)Nc1ccc2nc3n(c(=O)c2c1)CCC3
inactive: growth inhibition [1] -2.17% | growth inhibition [2] 0.31% | viability increase [3] 0.79% | viability [4] 106% | viability [5] 104% | inhibition [6] 0.085% | RAM network inhibition [7] 4.34%

CC1CCCC(NC(=O)CSc2nnnn2C)C1C (configuration not stated)
inactive: growth inhibition [1] -6.17% | growth inhibition [2] -10.1% | viability increase [3] 1.61% | viability [4] 95.5% | viability [5] 101% | inhibition [6] 1.29% | RAM network inhibition [7] 2.27%

O=C(NCc1ccco1)c1ccc2c(c1)N(Cc1ccccc1)C(=O)CS2=O (configuration not stated)
inactive: growth inhibition [1] -4.13% | growth inhibition [2] 3.41% | viability increase [3] 3.66% | viability [4] 97.8% | viability [5] 82.6% | inhibition [6] 0.885% | RAM network inhibition [7] 1.29%

O=C(COc1ccccc1)Nc1ccc(S(=O)(=O)N2CCCC2)cc1
inactive: growth inhibition [1] -12.9% | growth inhibition [2] -12.5% | viability increase [3] -1.84% | viability [4] 99.5% | viability [5] 88.7% | inhibition [6] 2.33% | RAM network inhibition [7] 2.76%

CCc1ccccc1NC1c2ccccc2C(=O)N1c1cc(C)ccn1 (configuration not stated)
inactive: growth inhibition [1] -12.1% | growth inhibition [2] -4.82% | viability increase [3] -1.63% | viability [4] 99.1% | viability [5] 101% | inhibition [6] 1.82% | RAM network inhibition [7] 11.4%

CCOC(=O)C1=C(C)Nc2nc(C)nn2C1c1ccc(OC)c(OC)c1 (configuration not stated)
inactive: growth inhibition [1] -6.55% | growth inhibition [2] -3.96% | viability increase [3] -3.45% | viability [4] 99.5% | viability [5] 102% | inhibition [6] 0.77% | RAM network inhibition [7] 0.06%

COc1ccc(OCC(=O)Nc2cccc(C(C)=O)c2)cc1
inactive: growth inhibition [1] 0.595% | growth inhibition [2] 15.9% | viability increase [3] -0.88% | viability [4] 93.9% | viability [5] 94.6% | inhibition [6] 0.74% | RAM network inhibition [7] 2.7%

Cc1cc(C)n(-c2ncnc3sc4c(c23)CC(C)CC4)n1 (configuration not stated)
inactive: growth inhibition [1] -1.99% | growth inhibition [2] 6.4% | viability increase [3] -0.82% | viability [4] 89.7% | viability [5] 90.7% | inhibition [6] 1.6% | RAM network inhibition [7] 0.87%

CCSc1nnc(Cn2c(=O)sc3ccccc32)n1-c1ccc(OC)cc1
inactive: growth inhibition [1] -4.46% | growth inhibition [2] 30.7% | viability increase [3] -1.8% | viability [4] 92.1% | viability [5] 86.5% | inhibition [6] -0.94% | RAM network inhibition [7] 9.11%

Nc1nc(Nc2cccc(F)c2)nc2ccccc12
inactive: growth inhibition [1] -11.6% | growth inhibition [2] -30.8% | viability increase [3] -5.76% | viability [4] 70.3% | viability [5] 67.6% | inhibition [6] 1.88% | RAM network inhibition [7] 4.92%

CCOC(=O)Cc1csc(NC(=O)COc2ccc(N(C)S(=O)(=O)c3cccs3)cc2)n1
inactive: growth inhibition [1] -7.54% | growth inhibition [2] -11.7% | viability increase [3] -1.76% | viability [4] 71% | viability [5] 80.3% | inhibition [6] 0.12% | RAM network inhibition [7] 1.7%

CCSc1nc2c(cnn2-c2ccc(C)c(C)c2)c(=O)[nH]1
inactive: growth inhibition [1] -2.47% | growth inhibition [2] -2.05% | viability increase [3] -1% | viability [4] 98.8% | viability [5] 94.2% | inhibition [6] 1.42% | RAM network inhibition [7] 7.85%

CC1(C)CC(=O)C(C=NCc2cccnc2)=C(O)C1
inactive: growth inhibition [1] -10.7% | growth inhibition [2] -17.6% | viability increase [3] 0.64% | viability [4] 92.8% | viability [5] 98.8% | inhibition [6] 0.7% | RAM network inhibition [7] 4.76%

CC(=O)Nc1sc(N)nc1-c1ccccc1
inactive: growth inhibition [1] -7.75% | growth inhibition [2] 16.2% | viability increase [3] 0.94% | viability [4] 88.7% | viability [5] 99.5% | inhibition [6] 0.055% | RAM network inhibition [7] 3.89%
